The values that follow come from ChEMBL document CHEMBL1155877, “Design, synthesis, and biological evaluation of 14-substituted aromathecins as topoisomerase I inhibitors” (2008).

Molecules are shown by their SMILES. Active and inactive are the calls of the source. The calls are words filed in the database; no cut-off is given here. A value given as a limit tells only on which side of the number the result lay.

The GI50 is the concentration at which growth is held to half of that of the control. Read a low GI50 as more potent growth inhibition. As a reminder, the inhibition is the share of the control response that was lost under treatment.

Test [1] deals with HOP-62. The test can be described thus: Antiproliferative activity against human HOP62 cells. The test is classed as functional. In short, it runs like this:
(§1)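 NCI ~60 human tumor cell line screen. After an initial one-dose test, selected compounds run at five concentrations spanning 10^-8 to 10^-4 M. GI50 reported for selected lines from each subpanel.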

The test system of the next test is HCT-116. The test can be described thus: Antiproliferative activity against human HCT116 cells. The test is classed as functional. In short, it runs like this: as §1
A further test relates to SF-539. The test is described as follows: Antiproliferative activity against human SF539 cells. The test is classed as functional. In short, it runs like this:
as §1

A further test has as its system UACC-62. The test can be described thus: Antiproliferative activity against human UACC62 cells. The test is classed as functional. The essentials:
as §1

For another test, the system named is OVCAR-3. The test is described as follows: Antiproliferative activity against human OVCAR-3 cells. The test is classed as functional. The essentials:
as §1

The next test has as its system SN12C. The test can be described thus: Antiproliferative activity against human SN12C cells. The test is classed as functional. The essentials:
as §1

Another test relates to DU-145. The test can be described thus: Antiproliferative activity against human DU145 cells. The test is classed as functional. In short, it runs like this: as §1
A further test relates to MDA-MB-435. The test is described as follows: Antiproliferative activity against human MDA-MB-435 cells. The test is classed as functional. The essentials: as §1
Test [2] concerns the target T1, DNA topoisomerase 1 (Homo sapiens) (UniProt P11387).
T1 sequence (whole entry): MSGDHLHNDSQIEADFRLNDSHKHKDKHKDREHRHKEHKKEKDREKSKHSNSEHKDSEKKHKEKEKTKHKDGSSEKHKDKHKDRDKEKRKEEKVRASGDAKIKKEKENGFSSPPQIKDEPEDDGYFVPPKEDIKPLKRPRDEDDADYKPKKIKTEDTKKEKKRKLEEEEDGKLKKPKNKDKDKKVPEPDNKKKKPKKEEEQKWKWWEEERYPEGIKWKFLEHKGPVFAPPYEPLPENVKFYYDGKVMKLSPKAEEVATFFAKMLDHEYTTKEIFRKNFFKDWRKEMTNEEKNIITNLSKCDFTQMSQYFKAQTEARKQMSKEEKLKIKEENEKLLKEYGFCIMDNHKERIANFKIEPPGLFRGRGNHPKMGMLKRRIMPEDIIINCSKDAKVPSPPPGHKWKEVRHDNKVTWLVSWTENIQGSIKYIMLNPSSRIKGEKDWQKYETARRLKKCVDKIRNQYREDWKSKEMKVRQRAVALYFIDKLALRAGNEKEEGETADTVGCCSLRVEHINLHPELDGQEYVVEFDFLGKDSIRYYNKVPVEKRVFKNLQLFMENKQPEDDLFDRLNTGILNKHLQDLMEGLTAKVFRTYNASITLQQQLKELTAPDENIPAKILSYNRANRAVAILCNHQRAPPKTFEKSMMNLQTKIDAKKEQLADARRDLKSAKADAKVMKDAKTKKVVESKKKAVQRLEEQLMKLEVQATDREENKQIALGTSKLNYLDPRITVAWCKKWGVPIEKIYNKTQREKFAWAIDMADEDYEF
The test is described as follows: Inhibition of human recombinant topoisomerase 1 assessed as DNA cleavage relative to 1 uM camptothecin. The essentials: (§2)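 Baculovirus-expressed, purified human recombinant top1. Substrate is the 161 bp PvuII/HindIII fragment of pBluescript SK(-), 3'-end labeled at the HindIII site with [α-32P]-dGTP (about 50 000 dpm/reaction). Incubated with drug at 22 °C for 30 min. Products resolved on denaturing 16% polyacrylamide/7 M urea gels and imaged by phosphorimager. Tested at 0.1, 1, 10 and 100 µM.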

Test [3] has as its system HOP-62. The test is described as follows: Growth inhibition of human HOP62 cells at 10 uM. The test is classed as functional. Conditions: pooled result: one value given for 8 cell lines, strains, targets or settings, read-out: GI.
Test [4] has as its target T1, DNA topoisomerase 1 (Homo sapiens). The test can be described thus: Induction of human recombinant topoisomerase 1-mediated DNA cleavage at 100 uM. The essentials: as §2

As for `O=c1c2ccccc2cc2n1Cc1c-2nc2ccccc2c1CCCn1ccnc1`, the GI50 stood at 2 µM in the test on HOP-62 [1]; 1.6 µM in the test with HCT-116; 0.74 µM in the test on SF-539; 1.5 µM in the test with UACC-62; 5 µM in the test on OVCAR-3; 4.5 µM in the test with SN12C. Also, the GI50 in the test with DU-145 worked out at 3.3 µM; in the test with MDA-MB-435, 4.2 µM. In addition, in [2], the inhibition is 75%.

`CC[C@@]1(O)C(=O)OCc2c1cc1n(c2=O)Cc2cc3ccccc3nc2-1` [CAMPTOTHECIN]: the GI50 worked out at 0.01 µM with HOP-62 [1]; 0.03 µM in the test with HCT-116; 0.01 µM with SF-539; 0.01 µM with UACC-62; 0.02 µM in the test on SN12C; 0.01 µM with DU-145. Besides, in the test with MDA-MB-435, growth was halved (GI50) at 0.04 µM.

`O=c1c2ccccc2cc2n1Cc1c-2nc2ccccc2c1CN1CCOCC1`: in test [2], the inhibition was determined as 50%. The inhibition of growth at 10 µM in the test with HOP-62 [3] was found to be 14%.

In the case of `O=c1c2ccccc2cc2n1Cc1c-2nc2ccccc2c1Cn1ccnc1`, the GI50 with HOP-62 [1] was determined as 10 µM; in the test on HCT-116, 13.2 µM; with SF-539, 4.7 µM; in the test on UACC-62, 3.4 µM; in the test with OVCAR-3 it was 17 µM; in the test with SN12C it was 21.5 µM. The GI50 with DU-145 is 11.5 µM; in the test on MDA-MB-435, over 100 µM. In addition, the inhibition in test [2] turned out to be 75%.

Regarding `CN(C)Cc1c2c(nc3ccccc13)-c1cc3ccccc3c(=O)n1C2`, the GI50 in the test with HOP-62 [1], in the test with SF-539, in the test on UACC-62, in the test on OVCAR-3, in the test with SN12C and in the test with DU-145 was over 100 µM in each case. The same compound yielded a GI50 in the test on MDA-MB-435 of over 100 µM. The inhibition in [2] is 75%.

On to `O=c1c2ccccc2cc2n1Cc1c-2nc2ccccc2c1CN1CC[C@H](O)C1`, for which the GI50 was 28.6 µM in the test on HOP-62 [1]; 9 µM in the test with HCT-116; 5.4 µM in the test on SF-539; 2.7 µM with UACC-62; 5.5 µM with OVCAR-3; 16.9 µM with SN12C. Further, the GI50 is 7 µM in the test with DU-145 and 10.3 µM in the test on MDA-MB-435. For the same compound, the inhibition in [2] worked out at 75%.

Take `CN1CCN(Cc2c3c(nc4ccccc24)-c2cc4ccccc4c(=O)n2C3)CC1`: the concentration for 50% growth inhibition (GI50) in the test on HOP-62 [1] was over 100 µM; in the test on HCT-116 it was 1.9 µM; with SF-539, 1.8 µM; with UACC-62 it was over 100 µM; in the test with SN12C it was over 100 µM; with DU-145, 4.9 µM. The compound further yielded a GI50 in the test with MDA-MB-435 of 2.1 µM. Besides, the inhibition in test [2] came to 75%.

With `O=c1c2ccccc2cc2n1Cc1c-2nc2ccccc2c1CCCNCCO`, the GI50 with HOP-62 [1] turned out to be 1.2 µM; with HCT-116 it was 1.6 µM; with SF-539, 12.9 µM; in the test with UACC-62 it was 1.8 µM; in the test on OVCAR-3, 6.3 µM; in the test on SN12C it was 4.1 µM. Besides, the 50% growth inhibitory concentration (GI50) in the test with DU-145 came out at 13.2 µM; in the test with MDA-MB-435 it was 1.7 µM. Moreover, the outcome in test [2] and in test [4] was Active.

For `O=c1c2ccccc2cc2n1Cc1c-2nc2ccccc2c1CNCCCn1ccnc1`, the GI50 with HOP-62 [1] was found to be 4.7 µM; in the test with HCT-116, 3.2 µM; in the test with SF-539 it was 3.8 µM; in the test on UACC-62, 6.4 µM; in the test with OVCAR-3, 4.4 µM; with SN12C, 3.5 µM. Further, the results for the GI50 in the test on DU-145 and in the test with MDA-MB-435 were 3.2 µM and 7 µM, respectively. In test [2], the inhibition amounted to 50%.

With `COc1cc2cc3n(c(=O)c2cc1OC)Cc1cc2ccccc2nc1-3` [DIMETHOXYAROMATHECIN], the GI50 with HOP-62 [1], in the test with SF-539, in the test on UACC-62, with OVCAR-3, with SN12C and in the test on DU-145 was over 100 µM in each case. This compound also had a concentration for 50% growth inhibition (GI50) with MDA-MB-435 of over 100 µM. Also, in test [2], the inhibition turned out to be 20%.

Consider `NCc1c2c(nc3ccccc13)-c1cc3ccccc3c(=O)n1C2`, for which the GI50 in the test on HOP-62 [1] was determined as 9.8 µM; in the test with HCT-116 it was 1.5 µM; in the test on SF-539, 4.9 µM; in the test on UACC-62 it was 11.7 µM; with OVCAR-3, 2.9 µM; with SN12C it was 2.9 µM. For the same compound, the GI50 was 2.8 µM in the test with DU-145 and 9.4 µM in the test with MDA-MB-435. Also, in [2], the inhibition was found to be 50%.

Regarding `O=c1c2ccccc2cc2n1Cc1c-2nc2ccccc2c1CNCCCN1CCOCC1`, in the test with HOP-62 [3], the inhibition of growth at 10 µM came to 25.5%.

For the compound `O=c1c2ccccc2cc2n1Cc1c-2nc2ccccc2c1CNCCO`, the 50% growth inhibitory concentration (GI50) came to 3.5 µM in the test with HOP-62 [1]; 3.6 µM in the test with HCT-116; 3.9 µM in the test on SF-539; 2.6 µM in the test with UACC-62; 6.3 µM with OVCAR-3; 2.7 µM in the test on SN12C. Moreover, the GI50 with DU-145 was 2.8 µM; in the test with MDA-MB-435 it was over 100 µM. The inhibition in [2] came to 75%.

For `COc1cc2c3c(n(CCCNCCO)c(=O)c2cc1OC)-c1cc2c(cc1C3=O)OCO2` [LMP-744], the GI50 in the test with HOP-62 [1] is 0.02 µM; in the test on HCT-116 it was 0.1 µM; with SF-539 it was 0.04 µM; with UACC-62 it was 0.03 µM; in the test with OVCAR-3 it was 0.5 µM; with SN12C it was over 0.01 µM. Moreover, the values for the GI50 in the test with DU-145 and with MDA-MB-435 were over 0.01 µM and 0.79 µM, respectively. The outcome in [2] was Active.

As to `O=c1c2cccc(CO)c2cc2n1Cc1cc3ccccc3nc1-2`, in test [2], the inhibition stood at 20%.

For `COc1cc2c3c(n(C)c(=O)c2cc1OC)-c1cc2c(cc1C3=O)OCO2`, the GI50 came to 1.3 µM in the test with HOP-62 [1]; 35 µM in the test on HCT-116; 41 µM in the test on SF-539; 4.2 µM in the test on UACC-62; 68 µM in the test with SN12C; 37 µM in the test on DU-145. In the test with MDA-MB-435, this compound came in with a GI50 of 96 µM. In test [2], the inhibition is 50%.

Take `O=c1c2ccccc2cc2n1Cc1c-2nc2ccccc2c1CCCN1CCOCC1`: the GI50 in the test with HOP-62 [1] is 5 µM; in the test with HCT-116, 3.9 µM; in the test on SF-539, 3.5 µM; in the test with UACC-62, 1.4 µM; in the test with OVCAR-3, 10.6 µM; in the test on SN12C, 5.9 µM. The GI50 with DU-145 was 20.3 µM; in the test on MDA-MB-435 it was over 100 µM. In test [2], the inhibition is 50%.

Take `CN(C)CCCc1c2c(nc3ccccc13)-c1cc3ccccc3c(=O)n1C2`: the inhibition in test [2] came out at 75%. In the test with HOP-62 [3], the inhibition of growth at 10 µM was found to be 21.4%.

As to `NCCCc1c2c(nc3ccccc13)-c1cc3ccccc3c(=O)n1C2`, the inhibition in test [2] turned out to be 20%.

Regarding `O=c1c2ccccc2cc2n1Cc1c-2nc2ccccc2c1CCl`, the 50% growth inhibitory concentration (GI50) in the test with HOP-62 [1] is 26.5 µM; in the test with HCT-116 it was 43.4 µM; in the test on SF-539 it was 7.4 µM; in the test on UACC-62, over 100 µM; with OVCAR-3, over 100 µM; in the test on SN12C, over 100 µM. Moreover, the GI50 in the test on DU-145 and in the test with MDA-MB-435 was over 100 µM in each case. The inhibition in test [2] was 20%.

Consider `O=c1c2ccccc2cc2n1Cc1cc3ccccc3nc1-2` [ROSETTACIN], for which the GI50 in the test with SN12C and in the test with DU-145 was over 100 µM throughout. Further, the inhibition in [2] worked out at 50%.
